Screening data as filed in PubChem BioAssay.
HKDC1 act: HKDC1 (human) hexokinase activation | Q2TB90 | activity change, negative = activation, % at 20 µM | recombinant HKDC1, G6PDH/diaphorase resazurin fluorescence; active compounds read low | hit rate 0.056% among 340,000;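 active means activation of 40% or more at 20 µM, a change of -40% or lower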
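Material: in-house human HKDC1 enzyme, G6PDH and diaphorase coupling enzymes | Quantity: HKDC1 at 5 µg/mL final | Medium: Tris buffer at pH 8.0 containing MgCl2 | Compound dosing: 20 µM single dose | Schedule: 90 min reaction at room temperature, dark | Measured by: Resorufin fluorescence, 525/613 nm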
* marks the source's active call; other numbers are inactive results. Not all results are given here.

SMILES	HKDC1 act
CCOC(=O)c1c(-n2c(C)cc(C=C3C(=O)NC(=S)NC3=O)c2C)sc2c1CCCC2	59
Brc1ccc(C2N3CCCN23)cc1 (stereo not given)	-79*
Nc1c(Br)cc2c3c(cccc13)-c1ccccc1-2	70
COc1cc(O)cc2c1cc([N+](=O)[O-])c1c(C(=O)O)cc3c(c12)OCO3	36
COc1cc2c(cc1OC)-c1c(OC)c(OC)c(OC)c3ccnc(c13)C2=O	50
Cn1ncnc2c(=O)n(C)c(=O)nc1-2	69
O=c1nc(/C=C/c2ccc(Cl)cc2Cl)cc(C(F)(F)F)[nH]1	35
Cc1ccc(OP2(=O)Nc3cc(C)c(C)cc3S2)cc1 (stereo not given)	-41*
Cc1cccc(N2C(=O)NC(=O)/C(=C\c3cc(C)n(-c4sc5c(c4C#N)CCCC5)c3C)C2=O)c1C	72
Nc1cnn(-c2ccccc2)c(=O)c1Cl	45
